Results reported in ChEMBL document CHEMBL1811814, “Synthesis and evaluation of indole, pyrazole, chromone and pyrimidine based conjugates for tumor growth inhibitory activities--development of highly efficacious cytotoxic agents” (Eur J Med Chem, 2010).

Assays:
Format in all cases: functional
Design in all cases: scale not given: the % may be the effect or the level left
TK-10 = experiment: Growth inhibition of human TK10 cells assessed tumor cell growth at 10^-5 M
In short: (§1)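 Single-dose screen at 10^-5 M across the 60 human tumor cell line panel, run to NCI standards. The value is the percent growth of each cell line in the presence of compound. Compounds active at this dose moved on to five-concentration testing (10^-4 to 10^-8 M).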

[1] = Growth inhibition of human Hs 578T cells assessed tumor cell growth at 10^-5 M
In short: (§2)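 NCI 60-human-tumor-cell-line panel screen. Each compound was tested at a single concentration of 10^-5 M, and percent growth of tumor cells was recorded for each cell line. Growth inhibition was expressed from these percent-growth values.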

U-251 = experiment: Growth inhibition of human U251 cells assessed tumor cell growth at 10^-5 M; in short: as §1
CCRF-CEM = experiment: Growth inhibition of human CCRF-CEM cells assessed tumor cell growth at 10^-5 M; in short: as §2
SNB-19 = experiment: Growth inhibition of human SNB19 cells assessed tumor cell growth at 10^-5 M; in short: as §1
SK-MEL-28 = experiment: Growth inhibition of human SK-MEL-28 cells assessed tumor cell growth at 10^-5 M; in short: as §2
NCI-H226 = experiment: Growth inhibition of human NCI-H226 cells assessed tumor cell growth at 10^-5 M; in short: as §2
MDA-MB-435 = experiment: Growth inhibition of human MDA-MB-435 cells assessed tumor cell growth at 10^-5 M; in short: as §2
SR = experiment: Growth inhibition of human SR cells assessed tumor cell growth at 10^-5 M; in short: as §1
OVCAR-5 = experiment: Growth inhibition of human OVCAR5 cells assessed tumor cell growth at 10^-5 M; in short: as §2
LOX IMVI = experiment: Growth inhibition of human LOXIMVI cells assessed tumor cell growth at 10^-5 M; in short: as §2
HCT-116 = experiment: Growth inhibition of human HCT116 cells assessed tumor cell growth at 10^-5 M; in short: as §2
EKVX = experiment: Growth inhibition of human EKVX cells assessed tumor cell growth at 10^-5 M; in short: as §2
KM12 = experiment: Growth inhibition of human KM12 cells assessed tumor cell growth at 10^-5 M; in short: as §2
SF-295 = experiment: Growth inhibition of human SF295 cells assessed tumor cell growth at 10^-5 M; in short: as §2
PC-3 = experiment: Growth inhibition of human PC3 cells assessed tumor cell growth at 10^-5 M; in short: as §2
SF-268 = experiment: Growth inhibition of human SF268 cells assessed tumor cell growth at 10^-5 M; in short: as §2
UACC-62 = experiment: Growth inhibition of human UACC62 cells assessed tumor cell growth at 10^-5 M; in short: as §1
A549 = experiment: Growth inhibition of human A549 cells assessed tumor cell growth at 10^-5 M; in short: as §2
SW-620 = experiment: Growth inhibition of human SW620 cells assessed tumor cell growth at 10^-5 M; in short: as §1
K562 = experiment: Growth inhibition of human K562 cells assessed tumor cell growth at 10^-5 M; in short: as §2
MOLT-4 = experiment: Growth inhibition of human MOLT4 cells assessed tumor cell growth at 10^-5 M; in short: as §2
HL-60(TB) = experiment: Growth inhibition of human HL-60(TB) cells assessed tumor cell growth at 10^-5 M
In short: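 HL-60(TB), part of the 60-line panel, tested at a single concentration of 10^-5 M. The read-out is percent tumor cell growth relative to untreated growth.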

HCC 2998 = experiment: Growth inhibition of human HCC2998 cells assessed tumor cell growth at 10^-5 M; in short: as §2
M14 = experiment: Growth inhibition of human M14 cells assessed tumor cell growth at 10^-5 M; in short: as §2
SF-539 = experiment: Growth inhibition of human SF539 cells assessed tumor cell growth at 10^-5 M; in short: as §2
Malme-3M = experiment: Growth inhibition of human MALME-3M cells assessed tumor cell growth at 10^-5 M; in short: as §2
HOP-62 = experiment: Growth inhibition of human HOP62 cells assessed tumor cell growth at 10^-5 M; in short: as §2
SK-MEL-5 = experiment: Growth inhibition of human SK-MEL-5 cells assessed tumor cell growth at 10^-5 M; in short: as §2
IGROV-1 = experiment: Growth inhibition of human IGROV1 cells assessed tumor cell growth at 10^-5 M; in short: as §2
T47D = experiment: Growth inhibition of human T47D cells assessed tumor cell growth at 10^-5 M; in short: as §1
SN12C = experiment: Growth inhibition of human SN12C cells assessed tumor cell growth at 10^-5 M; in short: as §2
DU-145 = experiment: Growth inhibition of human DU145 cells assessed tumor cell growth at 10^-5 M; in short: as §2
MCF7 = experiment: Growth inhibition of human MCF7 cells assessed tumor cell growth at 10^-5 M; in short: as §2
BT-549 = experiment: Growth inhibition of human BT549 cells assessed tumor cell growth at 10^-5 M; in short: as §2
SNB-75 = experiment: Growth inhibition of human SNB75 cells assessed tumor cell growth at 10^-5 M; in short: as §1
A498 = experiment: Growth inhibition of human A498 cells assessed tumor cell growth at 10^-5 M; in short: as §2
COLO 205 = experiment: Growth inhibition of human COLO205 cells assessed tumor cell growth at 10^-5 M; in short: as §2
SK-OV-3 = experiment: Growth inhibition of human SKOV3 cells assessed tumor cell growth at 10^-5 M; in short: as §2
SK-MEL-2 = experiment: Growth inhibition of human SK-MEL-2 cells assessed tumor cell growth at 10^-5 M; in short: as §2
OVCAR-4 = experiment: Growth inhibition of human OVCAR4 cells assessed tumor cell growth at 10^-5 M; in short: as §2
OVCAR-3 = experiment: Growth inhibition of human OVCAR3 cells assessed tumor cell growth at 10^-5 M; in short: as §2
HT-29 = experiment: Growth inhibition of human HT-29 cells assessed tumor cell growth at 10^-5 M; in short: as §2
NCI-H522 = experiment: Growth inhibition of human NCI-H522 cells assessed tumor cell growth at 10^-5 M; in short: as §2
ACHN = experiment: Growth inhibition of human ACHN cells assessed tumor cell growth at 10^-5 M; in short: as §2
NCI-H322M = experiment: Growth inhibition of human NCI-H322M cells assessed tumor cell growth at 10^-5 M; in short: as §2
NCI/ADR-RES = experiment: Growth inhibition of human NCI/ADR-RES cells assessed tumor cell growth at 10^-5 M; in short: as §2
HCT-15 = experiment: Growth inhibition of human HCT15 cells assessed tumor cell growth at 10^-5 M; in short: as §2
RXF 393 = experiment: Growth inhibition of human RXF393 cells assessed tumor cell growth at 10^-5 M; in short: as §2
NCI-H23 = experiment: Growth inhibition of human NCI-H23 cells assessed tumor cell growth at 10^-5 M; in short: as §2
UACC-257 = experiment: Growth inhibition of human UACC257 cells assessed tumor cell growth at 10^-5 M; in short: as §1
[2] = Growth inhibition of human […] cells assessed tumor cell growth at 10^-5 M; in short: as §2
HOP-92 = experiment: Growth inhibition of human HOP92 cells assessed tumor cell growth at 10^-5 M; in short: as §2
CAKI-1 = experiment: Growth inhibition of human Caki1 cells assessed tumor cell growth at 10^-5 M; in short: as §2
NCI-H460 = experiment: Growth inhibition of human NCI-H460 cells assessed tumor cell growth at 10^-5 M; in short: as §2
MDA-MB-468 = experiment: Growth inhibition of human MDA-MB-468 cells assessed tumor cell growth at 10^-5 M; in short: as §2
MDA-MB-231 = experiment: Growth inhibition of human MDA-MB-231 cells assessed tumor cell growth at 10^-5 M; in short: as §2
UO-31 = experiment: Growth inhibition of human UO31 cells assessed tumor cell growth at 10^-5 M; in short: as §1
OVCAR-8 = experiment: Growth inhibition of human OVCAR8 cells assessed tumor cell growth at 10^-5 M; in short: as §2
786-0 = experiment: Growth inhibition of human 786-0 cells assessed tumor cell growth at 10^-5 M; in short: as §2

Compound: Cc1ccc(S(=O)(=O)n2cc(/C=C3\C(=O)N(c4c(Cl)cccc4Cl)c4ccccc43)c3ccccc32)cc1
- Activity (TK-10): 102.3%
- Activity [1]: 73.4%
- Activity (U-251): 98.2%
- Activity (CCRF-CEM): 95.6%
- Activity (SNB-19): 105.9%
- Activity (SK-MEL-28): 95.8%
- Activity (NCI-H226): 95.2%
- Activity (MDA-MB-435): 99.2%
- Activity (SR): 87.4%
- Activity (OVCAR-5): 84.2%
- Activity (LOX IMVI): 89.7%
- Activity (HCT-116): 87%
- Activity (EKVX): 89.5%
- Activity (KM12): 97.6%
- Activity (SF-295): 100.8%
- Activity (PC-3): 64.5%
- Activity (SF-268): 86.4%
- Activity (UACC-62): 78.2%
- Activity (A549): 103.8%
- Activity (SW-620): 89.9%
- Activity (K562): 86.5%
- Activity (MOLT-4): 89.6%
- Activity (HL-60(TB)): 79.6%
- Activity (HCC 2998): 86.7%
- Activity (M14): 76%
- Activity (SF-539): 102.9%
- Activity (Malme-3M): 75.8%
- Activity (HOP-62): 83.2%
- Activity (SK-MEL-5): 101%
- Activity (IGROV-1): 83.8%
- Activity (T47D): 88.7%
- Activity (SN12C): 87.4%
- Activity (DU-145): 102.5%
- Activity (MCF7): 84.6%
- Activity (BT-549): 94.2%
- Activity (SNB-75): 74.3%
- Activity (A498): 44%
- Activity (COLO 205): 100.1%
- Activity (SK-OV-3): 98.7%
- Activity (SK-MEL-2): 94.5%
- Activity (OVCAR-4): 73.8%
- Activity (OVCAR-3): 94.9%
- Activity (HT-29): 89.3%
- Activity (NCI-H522): 91.5%
- Activity (ACHN): 89.8%
- Activity (NCI-H322M): 99.4%
- Activity (NCI/ADR-RES): 88.2%
- Activity (HCT-15): 104.5%
- Activity (RXF 393): 121.2%
- Activity (NCI-H23): 76.6%
- Activity (UACC-257): 106.8%
- Activity [2]: 77.8%
- Activity (HOP-92): 33.5%
- Activity (CAKI-1): 79.5%
- Activity (NCI-H460): 102.8%
- Activity (MDA-MB-468): 84%
- Activity (MDA-MB-231): 89.3%
- Activity (UO-31): 63.9%
- Activity (OVCAR-8): 96.7%
- Activity (786-0): 92.1%

Compound: O=C1/C(=C\c2cn(C(=O)c3ccccc3)c3ccccc23)c2ccccc2N1c1c(Cl)cccc1Cl
- Activity (TK-10): 118.8%
- Activity [1]: 107.3%
- Activity (U-251): 88.4%
- Activity (CCRF-CEM): 111.2%
- Activity (SK-MEL-28): 113.4%
- Activity (NCI-H226): 94.8%
- Activity (MDA-MB-435): 115.5%
- Activity (SR): 99.5%
- Activity (OVCAR-5): 94.2%
- Activity (LOX IMVI): 97.6%
- Activity (HCT-116): 94%
- Activity (EKVX): 97.7%
- Activity (KM12): 111.3%
- Activity (SF-295): 126.6%
- Activity (PC-3): 71.8%
- Activity (SF-268): 99.9%
- Activity (UACC-62): 95.4%
- Activity (A549): 110%
- Activity (SW-620): 104.6%
- Activity (K562): 114.6%
- Activity (MOLT-4): 89.6%
- Activity (HL-60(TB)): 102.5%
- Activity (HCC 2998): 101.6%
- Activity (M14): 104.2%
- Activity (SF-539): 104%
- Activity (Malme-3M): 106%
- Activity (HOP-62): 94.2%
- Activity (SK-MEL-5): 107.1%
- Activity (IGROV-1): 99.2%
- Activity (T47D): 92.4%
- Activity (SN12C): 89.5%
- Activity (DU-145): 119.5%
- Activity (MCF7): 95.7%
- Activity (BT-549): 106.5%
- Activity (SNB-75): 82.2%
- Activity (A498): 102.8%
- Activity (COLO 205): 122.5%
- Activity (SK-OV-3): 111.6%
- Activity (SK-MEL-2): 102.9%
- Activity (OVCAR-4): 99.5%
- Activity (OVCAR-3): 116.1%
- Activity (HT-29): 103.4%
- Activity (NCI-H522): 90.9%
- Activity (ACHN): 97.6%
- Activity (NCI-H322M): 111.9%
- Activity (NCI/ADR-RES): 99.7%
- Activity (HCT-15): 66.3%
- Activity (RXF 393): 150.7%
- Activity (NCI-H23): 97.2%
- Activity (UACC-257): 123.3%
- Activity [2]: 100.6%
- Activity (HOP-92): 79.8%
- Activity (CAKI-1): 86.4%
- Activity (NCI-H460): 111.1%
- Activity (MDA-MB-468): 97.7%
- Activity (MDA-MB-231): 103.3%
- Activity (UO-31): 76.9%
- Activity (OVCAR-8): 113.1%
- Activity (786-0): 90.7%
